The source of these data is publication PMC3479646 (ChemMedChem, 2011).

SMILES strings stand for the structures. Marks after values point to notes of the source that are not given here.

Assay [1] deals with T1, TRH-R1 (Mus musculus, UniProt P21761).
T1 sequence (P21761 1-393): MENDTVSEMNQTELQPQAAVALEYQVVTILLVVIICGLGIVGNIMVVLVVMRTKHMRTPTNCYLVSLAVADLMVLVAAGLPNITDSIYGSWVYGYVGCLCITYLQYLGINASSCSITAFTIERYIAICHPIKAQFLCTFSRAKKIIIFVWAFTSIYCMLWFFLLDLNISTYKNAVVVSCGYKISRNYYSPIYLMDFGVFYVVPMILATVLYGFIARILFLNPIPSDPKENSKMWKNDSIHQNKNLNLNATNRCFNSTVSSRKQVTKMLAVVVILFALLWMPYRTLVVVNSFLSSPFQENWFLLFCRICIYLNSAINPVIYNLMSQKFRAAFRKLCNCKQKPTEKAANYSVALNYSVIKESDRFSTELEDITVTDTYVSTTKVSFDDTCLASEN
Briefly: Receptor binding assay, competition with [3H][Nτ.

For assay [2], the system named is TRH-R2. Put plainly: Receptor binding assay, competition with [3H][Nτ. The conditions noted are these: ratio of Ki at TRH-R1 and TRH-R2; direction differs between compounds.
The target of assay [3] is T1, TRH-R1. Briefly: Signaling. It is filed as cell-based. In a few lines: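 HEK 293EM cells stably expressing TRH-R1, grown in DMEM with 10 % FBS and hygromycin, were seeded at 1.5 × 10^5 cells/well. After 16 h they were calcium-phosphate co-transfected with CREB and a CREB-driven luciferase reporter. Various concentrations of test compound were added in 1 % FBS medium for 6 h at 37 °C. Lysate luminescence was then read for 10 s, with 0.4 mM luciferin and 2 mM ATP. Data are from duplicates in three experiments.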

Assay [4] deals with TRH-R2. Briefly: Signaling. The assay is classed as cell-based. As to conditions: ratio of EC50 at TRH-R1 and TRH-R2. In a few lines:
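HEK 293EM cells stably expressing TRH-R1 or TRH-R2 were co-transfected with CREB and a CREB-luciferase reporter by calcium phosphate. […] Lysates were read by luminescence (0.4 mM luciferin, 2 mM ATP, 10 s). EC50 (μM) was found at each subtype, mean ±SD, duplicates, three experiments.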

In another assay the test system is Swiss albino mice. Put plainly: Antagonism of pentobarbital-induced sleeping time. The assay is classed as in vivo. The conditions noted are these: 10 μmol kg^−1 i.v.; for Sleep Time: pentobarbital 50 mg kg^−1 i.p. 10 min later, mean ± SEM; for Decrease in Sleep Time: (1−S/C)×100 relative to control, negative = increase; for effect on pentobarbital-induced sleeping time (in words): compared with control group.

Assay [5] concerns mice. Briefly: Pentylenetetrazole. It is filed as in vivo. As to conditions: 10 μmol kg^−1 i.v. 10 min prior to PTZ 65 mg kg^−1 i.p.; mean ± SEM.
For assay [6], the system named is mice. Briefly: Maximal electric shock. The assay is classed as in vivo. As to conditions: 10 μmol kg^−1 i.v. 10 min prior to MES 45 mA for 0.2 s; mean ± SEM. In a few lines:
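Male Swiss albino mice (20–30 g, n = 6–8/group) received saline vehicle or test compound at 10 μmol kg−1 i.v. via the tail vein. MES (45 mA, corneal electrode, 0.2 s) was applied 10 min later, and the duration of tonic hind limb extension was recorded. Data were analysed by one-way ANOVA with Tukey test versus saline.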

What is called Ki is the dissociation constant of the complex between target and ligand, obtained from inhibition or displacement. Low values mean a stronger hold on the target, high ones a looser hold on the target. The term EC50 denotes the concentration giving half of the maximal effect. Low values mean an effect from little substance, high ones a need for much substance. In the case of `CCCc1nc(C[C@H](NC(=O)[C@@H]2CCC(=O)N2)C(=O)N2CCC[C@H]2C(N)=O)cn1C` [Compd 10 a, L-pGlu-L-His(1-methyl-2-propyl)-L-ProNH2], affinity at TRH-R1 [1] was put at a Ki of 0.32 µM. The “Fold Selectivity (Ki)” value in the assay on TRH-R2 [2] amounted to 1.9. In addition, the EC50 on TRH-R1 [3] stood at 0.29 µM. The “Fold Selectivity (EC50)” value with TRH-R2 [4] worked out at 11. Besides, in the assay on Swiss albino mice, the “Sleep Time” value was 41.7 ± 6.1 ^[b] min, the “Decrease in Sleep Time” value is recorded as 52.7% and the “effect on pentobarbital-induced sleeping time (in words)” value (shortened to “effect”) is “significant decrease in sleeping time”.

Regarding `CC(C)c1nc(C[C@H](NC(=O)[C@@H]2CCC(=O)N2)C(=O)N2CCC[C@H]2C(N)=O)cn1C` [Compd 10 b, L-pGlu-L-His(1-methyl-2-isopropyl)-L-ProNH2], the Ki on TRH-R1 [1] was > 50 µM. Also, the concentration for a half-maximal effect (EC50) on TRH-R1 [3] was > 50 µM. In the assay with Swiss albino mice, the “Sleep Time” value is on record as 66.2 ± 9.8 min, the “Decrease in Sleep Time” value was 25.1% and the “effect” value is “significant decrease in sleeping time”.

As for `Cn1cc(C[C@H](NC(=O)[C@@H]2CCC(=O)N2)C(=O)N2CCC[C@H]2C(N)=O)nc1C(C)(C)C` [Compd 10 c, L-pGlu-L-His(1-methyl-2-tert-butyl)-L-ProNH2], at TRH-R1 [1], the Ki was > 50 µM. Besides, at TRH-R1 [3], the concentration for a half-maximal effect (EC50) is > 50 µM. Further, in the assay with Swiss albino mice, the “Sleep Time” value is 59.6 ± 5.5 min and the “Decrease in Sleep Time” value came out at 32.5%.

`CCCC1=NC=CC=CC=C2CN1C=C2C[C@H](NC(=O)[C@@H]1CCC(=O)N1)C(=O)N1CCC[C@H]1C(N)=O` [Compd 10 h, L-pGlu-L-His(1-benzyl-2-propyl)-L-ProNH2]: in the assay on Swiss albino mice, the “Sleep Time” value is given as 105.1 ± 5.76 min, the “Decrease in Sleep Time” value is reported as −18.8% and the “effect” value is recorded as “increased the sleeping time significantly”.

Turning to `NC(=O)[C@@H]1CCCN1C(=O)[C@H](CC1=CN2CC1=CC=CC=CC1CCCCN=C12)NC(=O)[C@@H]1CCC(=O)N1` (stereo partly drawn) [Compd 10 l, L-pGlu-L-His(1-benzyl-2-cyclopentyl)-L-ProNH2], in the assay with Swiss albino mice, the “Sleep Time” value is 163.3 ± 18.7 ^[b, ^c] min; the “Decrease in Sleep Time” value is reported as −84.7%; the “effect” value is “increased the sleeping time significantly”.

`CCCc1nc(C[C@H](NC(=O)[C@@H]2CCCC(=O)N2)C(=O)N2CCC[C@H]2C(N)=O)cn1C` [Compd 16 h, L-pAad-L-His(1-methyl-2-propyl)-L-ProNH2]: in the assay with Swiss albino mice, the “Sleep Time” value came out at 98.1 ± 9.4 min and the “Decrease in Sleep Time” value is given as −9.1%.

With `CC(C)c1nc(C[C@H](NC(=O)[C@@H]2CCCC(=O)N2)C(=O)N2CCC[C@H]2C(N)=O)cn1C` [Compd 16 i, L-pAad-L-His(1-methyl-2-isopropyl)-L-ProNH2], in the assay with Swiss albino mice, the “Sleep Time” value was 124.3 ± 5.8 min and the “Decrease in Sleep Time” value is given as −38.2%.

On to `Cn1cc(C[C@H](NC(=O)[C@@H]2CCCC(=O)N2)C(=O)N2CCC[C@H]2C(N)=O)nc1C(C)(C)C` [Compd 16 j, L-pAad-L-His(1-methyl-2-tert-butyl)-L-Pro-NH2], for which, on TRH-R1 [1], the Ki is > 50 µM. The concentration giving a half-maximal response (EC50) on TRH-R1 [3] is > 50 µM. In the assay on Swiss albino mice, the “Sleep Time” value was 93.1 ± 4.5 min and the “Decrease in Sleep Time” value is recorded as −3.6%.

With `CN1C=C(C[C@H](NC(=O)[C@@H]2CCCC(=O)N2)C(=O)N2CCC[C@H]2C(N)=O)C2CCCCN=C21` (stereo partly drawn) [Compd 16 k], in the assay on Swiss albino mice, the “Sleep Time” value is 108.1 ± 14.4 min and the “Decrease in Sleep Time” value is −20.2%.

For `CN1C=C(C[C@H](NC(=O)[C@@H]2CCCC(=O)N2)C(=O)N2CCC[C@H]2C(N)=O)C23CC4CC(CN=C12)CC(C4)C3` [Compd 16 m, L-pAad-L-His[1-methyl-2-(adamantan-1-yl)]-L-ProNH2], in the assay on Swiss albino mice, the “Sleep Time” value is listed as 76.0 ± 10.9 min and the “Decrease in Sleep Time” value was 15.4%.

Regarding `Cn1cnc(C[C@H](NC(=O)[C@@H]2CCC(=O)C2)C(=O)N2CCC[C@H]2C(N)=O)c1` [Compd 21 a, (1 R)-3-Ocp-L-His(1-methyl)-L-ProNH2], at TRH-R1 [1], the affinity, expressed as Ki, was 0.17 µM. The “decrease in binding affinity for TRH-R1 relative to TRH” value on TRH-R1 [1] (Ki compared with TRH) was determined as 10 fold. Moreover, the “Fold Selectivity (Ki)” value with TRH-R2 [2] is 10.6. Moreover, on TRH-R1 [3], the EC50 amounted to 0.05 µM. The “Fold Selectivity (EC50)” value in the assay on TRH-R2 [4] turned out to be 24. In the assay on mice [5], the “PTZ: Clonic Convulsions Frequency” value stood at 1.3 ± 0.33 min⁻¹ and the “PTZ: Clonic Convulsions Onset” value is given as 153 ± 7 ^*^, ^** s. Moreover, the “MES: Hind Limb Extension Duration” value in the assay on mice [6] came out at 10.0 ± 0.60 s.

Turning to `CCn1cnc(C[C@H](NC(=O)[C@@H]2CCC(=O)C2)C(=O)N2CCC[C@H]2C(N)=O)c1` [Compd 21 b, (1R)-3-Ocp-L-His(1-ethyl)-L-ProNH2], the Ki on TRH-R1 [1] turned out to be 0.1 µM. Also, the “Fold Selectivity (Ki)” value in the assay on TRH-R2 [2] turned out to be 3.2. In addition, the concentration for a half-maximal effect (EC50) on TRH-R1 [3] came out at 0.14 µM. For the same molecule, in the assay on TRH-R2 [4], the “Fold Selectivity (EC50)” value came to 4.7. Also, in the assay with mice [5], the “PTZ: Clonic Convulsions Frequency” value was determined as 1.3 ± 0.21 min⁻¹ and the “PTZ: Clonic Convulsions Onset” value is on record as 149 ± 8 ^*^, ^** s. Besides, the “MES: Hind Limb Extension Duration” value in the assay on mice [6] is listed as 11.3 ± 1.4 s.

On to `CCCn1cnc(C[C@H](NC(=O)[C@@H]2CCC(=O)C2)C(=O)N2CCC[C@H]2C(N)=O)c1` [Compd 21 c, (1R)-3-Ocp-L-His(1-propyl)-L-ProNH2], for which, on TRH-R1 [1], the Ki turned out to be 8.1 µM. The “Fold Selectivity (Ki)” value in the assay with TRH-R2 [2] amounted to 1.5. For the same molecule, the concentration giving a half-maximal response (EC50) on TRH-R1 [3] was determined as 4.6 µM. The “Fold Selectivity (EC50)” value in the assay with TRH-R2 [4] stood at 4. For the same molecule, in the assay with mice [5], the “PTZ: Clonic Convulsions Frequency” value came to 1.3 ± 0.21 min⁻¹ and the “PTZ: Clonic Convulsions Onset” value worked out at 68 ± 3 s. Moreover, in the assay on mice [6], the “MES: Hind Limb Extension Duration” value stood at 12.3 ± 0.90 s.

In the case of `CC(C)n1cnc(C[C@H](NC(=O)[C@@H]2CCC(=O)C2)C(=O)N2CCC[C@H]2C(N)=O)c1` [Compd 21 d, (1R)-3-Ocp-L-His(1-isopropyl)-L-ProNH2], at TRH-R1 [1], the Ki was > 50 µM. For the same molecule, at TRH-R1 [3], the EC50 was > 50 µM. For the same molecule, in the assay on Swiss albino mice, the “Sleep Time” value came out at 123.2 ± 5.9 min and the “Decrease in Sleep Time” value was −36.8%.

As for `CC(C)(C)C1=NC=CC=CC=C2CN1C=C2C[C@H](NC(=O)[C@@H]1CCC(=O)C1)C(=O)N1CCC[C@H]1C(N)=O` [Compd 22 c, (1R)-3-Ocp-L-His(1-benzyl-2-tert-butyl)-L-ProNH2], in the assay on Swiss albino mice, the “Sleep Time” value is on record as 91.6 ± 3.8 min and the “Decrease in Sleep Time” value is given as −1.9%.

`NC(=O)[C@@H]1CCCN1C(=O)[C@H](CC1=CN2CC1=CC=CC=CC1CCN=C12)NC(=O)[C@@H]1CCC(=O)C1` (stereo partly drawn) [Compd 22 d, (1R)-3-Ocp-L-His(1-benzyl-2-cyclopropyl)-L-ProNH2]: in the assay on Swiss albino mice, the “Sleep Time” value is recorded as 104.9 ± 5.5 min and the “Decrease in Sleep Time” value is −16.7%.

Turning to `CCCc1nc(C[C@H](NC(=O)[C@@H]2CCC(=O)C2)C(=O)N2CCC[C@H]2C(N)=O)cn1C` [Compd 22 h, (1R)-3-Ocp-L-His(1-methyl-2-propyl)-L-ProNH2], the inhibitory constant (Ki) on TRH-R1 [1] is > 50 µM. On TRH-R1 [3], the concentration for a half-maximal effect (EC50) is > 50 µM. Moreover, in the assay on Swiss albino mice, the “Sleep Time” value is 80.2 ± 2.4 min and the “Decrease in Sleep Time” value came to 10.7%.

Turning to `CC(C)c1nc(C[C@H](NC(=O)[C@@H]2CCC(=O)C2)C(=O)N2CCC[C@H]2C(N)=O)cn1C` [Compd 22 i, (1R)-3-Ocp-L-His(1-methyl-2-isopropyl)-L-ProNH2], the Ki on TRH-R1 [1] is > 50 µM. In addition, in the assay with Swiss albino mice, the “Sleep Time” value was 39.8 ± 5.5 ^[b, ^c] min and the “Decrease in Sleep Time” value is recorded as 55.6%.

For `Cn1cc(C[C@H](NC(=O)[C@@H]2CCC(=O)C2)C(=O)N2CCC[C@H]2C(N)=O)nc1C(C)(C)C` [Compd 22 j, (1R)-3-Ocp-L-His(1-methyl-2-tert-butyl)-L-ProNH2], in the assay with Swiss albino mice, the “Sleep Time” value is 89.8 ± 3.0 min and the “Decrease in Sleep Time” value was −0.01%.

On to `CN1C=C(C[C@H](NC(=O)[C@@H]2CCC(=O)C2)C(=O)N2CCC[C@H]2C(N)=O)C2CCCCCN=C21` (stereo partly drawn) [Compd 22 k, (1R)-3-Ocp-L-His(1-methyl-2-cyclohexyl)-L-ProNH2], for which, in the assay with Swiss albino mice, the “Sleep Time” value came to 106.2 ± 3.0 min and the “Decrease in Sleep Time” value is reported as −18.1%.
